Assay results reported in ChEMBL document CHEMBL1136105, “1,7- and 2,7-naphthyridine derivatives as potent and highly specific PDE5 inhibitors” (Bioorg Med Chem Lett, 2003).

Tests used:
Phosphodiesterase 1 = Phosphodiesterase 1 (Homo sapiens, UniProt P54750+Q01064+Q14123); assay: Inhibitory activity against phosphodiesterase-1 (PDE1) isolated from canine lung; assay type: protein assay, Canis lupus familiaris; conditions: target entry is the homologue from another species
How it was run: (§1)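 Enzyme IC50 taken from a logarithmic concentration–inhibition curve of at least four points; each value is the mean of at least two duplicate experiments.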

Phosphodiesterase 6 = assay: Inhibitory activity against Phosphodiesterase 6 isolated from bovine retina; assay type: protein assay
[1] = molecular target: cGMP-specific 3',5'-cyclic phosphodiesterase (Canis lupus familiaris, UniProt O77746); assay: Inhibitory activity against phosphodiesterase 5 (PDE5) isolated from canine lung; how it was run: as §1
[2] = molecular target: T1, cGMP-dependent 3',5'-cyclic phosphodiesterase (Bos taurus, UniProt P14099); assay: Inhibitory activity against phosphodiesterase-2 (PDE2) isolated from bovine adrenal gland; assay type: tissue-based; how it was run: as §1
T1 sequence (P14099 whole entry): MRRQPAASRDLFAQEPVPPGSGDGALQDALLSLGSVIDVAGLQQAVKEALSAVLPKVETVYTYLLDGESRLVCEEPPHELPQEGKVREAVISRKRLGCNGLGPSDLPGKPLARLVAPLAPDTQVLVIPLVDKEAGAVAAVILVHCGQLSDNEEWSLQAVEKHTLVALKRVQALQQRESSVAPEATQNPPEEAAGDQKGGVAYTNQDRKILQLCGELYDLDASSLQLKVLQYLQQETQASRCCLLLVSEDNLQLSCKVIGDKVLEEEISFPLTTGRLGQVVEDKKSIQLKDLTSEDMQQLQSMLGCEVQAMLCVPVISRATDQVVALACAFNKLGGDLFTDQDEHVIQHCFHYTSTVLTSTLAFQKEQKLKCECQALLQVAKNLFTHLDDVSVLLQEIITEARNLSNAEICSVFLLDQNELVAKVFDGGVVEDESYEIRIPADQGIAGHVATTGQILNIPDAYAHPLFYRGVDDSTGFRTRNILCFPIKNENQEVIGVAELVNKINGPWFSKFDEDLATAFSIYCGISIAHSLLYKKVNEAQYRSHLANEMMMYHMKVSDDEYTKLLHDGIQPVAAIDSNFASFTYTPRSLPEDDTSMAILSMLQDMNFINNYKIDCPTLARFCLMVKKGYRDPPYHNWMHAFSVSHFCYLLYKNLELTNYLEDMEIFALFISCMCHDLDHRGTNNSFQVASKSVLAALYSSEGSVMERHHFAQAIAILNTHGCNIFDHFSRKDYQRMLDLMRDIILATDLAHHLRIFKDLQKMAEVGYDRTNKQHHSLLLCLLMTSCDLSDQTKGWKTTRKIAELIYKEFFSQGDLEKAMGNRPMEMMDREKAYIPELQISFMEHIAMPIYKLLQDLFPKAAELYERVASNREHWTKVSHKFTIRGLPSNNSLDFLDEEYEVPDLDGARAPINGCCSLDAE

Oryctolagus cuniculus = species: Oryctolagus cuniculus; assay: Relaxant effect on rabbit corpus cavernosum; assay type: functional
Phosphodiesterase 4 = Phosphodiesterase 4 (Homo sapiens, UniProt P27815+Q08499+Q07343+Q08493); assay: Inhibitory activity against phosphodiesterase 4 (PDE4) isolated from canine lung; assay type: protein assay, Canis lupus familiaris; conditions: target entry is the homologue from another species; how it was run: as §1
Phosphodiesterase 3 = Phosphodiesterase 3 (Homo sapiens, UniProt Q14432+Q13370); assay: Inhibitory activity against phosphodiesterase-3 (PDE3) isolated from canine heart; assay type: protein assay, Canis lupus familiaris; conditions: target entry is the homologue from another species; how it was run: as §1

Row | SMILES | IC50 (Phosphodiesterase 1) [nM] | IC50 (Phosphodiesterase 6) [nM] | IC50 [1] [nM] | IC50 [2] [nM] | IC50 (Phosphodiesterase 4) [nM] | IC50 (Phosphodiesterase 3) [nM] | EC30 (Oryctolagus cuniculus) [nM]
1 | COC(=O)c1c(-c2cc(OC)c(OC)c(OC)c2)c2ccc(NCc3ccccn3)nc2c(=O)n1Cc1ccnc(C)c1.Cl | 41000 | 22 | 1.8 |  |  |  | 
2 | COC(=O)c1c(-c2cc(OC)c(OC)c(OC)c2)c2ccc(OCc3ccccn3)cc2c(=O)n1-c1ccc(N)cc1.O=S(=O)(O)O | 3000 | 28 |  | 9700 |  |  | 7.9
3 | COC(=O)c1c(-c2cc(OC)c(OC)c(OC)c2)c2ccnc(OCc3ncccn3)c2c(=O)n1Cc1ccnc(C)c1.Cl | > 100000 | 56 | 0.23 | > 100000 | 67000 | > 100000 | 5
4 | COC(=O)c1c(-c2cc(OC)c(OC)c(OC)c2)c2ccnc(OCc3ccccn3)c2c(=O)n1Cc1ccnc(C)c1 | 25000 | 4.4 | 0.31 |  |  |  | 
5 | COC(=O)c1c(-c2cc(OC)c(OC)c(OC)c2)c2ccc(OCCc3ccccn3)nc2c(=O)n1Cc1ccnc(C)c1 |  |  | 1.2 |  |  |  | 
6 | COC(=O)c1c(-c2cc(OC)c(OC)c(OC)c2)c2ccc(OCc3ccccn3)nc2c(=O)n1Cc1ccncc1.Cl | 45000 | 11 | 0.38 |  |  |  | 
7 | COC(=O)c1c(-c2cc(OC)c(OC)c(OC)c2)c2ccc(OCc3ccccn3)nc2c(=O)n1Cc1ccnc(C)c1.Cl | 33000 | 8.6 | 0.22 | 40000 | 30000 | > 100000 | 53

Now from value to compound, other results behind:

Row | IC50 (Phosphodiesterase 1) [nM] | IC50 (Phosphodiesterase 6) [nM] | IC50 [1] [nM] | IC50 [2] [nM] | IC50 (Phosphodiesterase 4) [nM] | IC50 (Phosphodiesterase 3) [nM] | SMILES | EC30 (Oryctolagus cuniculus) [nM]
8 | 40000 | 22 | 0.51 |  |  |  | COC(=O)c1c(-c2cc(OC)c(OC)c(OC)c2)c2ccc(OCc3ccccn3)nc2c(=O)n1-c1ccc(N)cc1.Cl | 
9 | 20000 | 230 | 11 |  |  |  | COC(=O)c1c(-c2cc(OC)c(OC)c(OC)c2)c2ccc(OCc3ccccn3)nc2c(=O)n1Cc1ccccn1.Cl | 
10 |  |  |  | 43000 |  |  | CCCc1nn(C)c2c(=O)[nH]c(-c3cc(S(=O)(=O)N4CCN(C)CC4)ccc3OCC)nc12 | 
11 | > 100000 | 42 | 1.9 | 25000 | 19000 | > 100000 | COC(=O)c1c(-c2cc(OC)c(OC)c(OC)c2)c2ccc(OCc3ncccn3)nc2c(=O)n1Cc1ccnc(C)c1.Cl | 37
12 | 20000 | 72 | 0.52 | > 100000 | 50000 | > 100000 | COC(=O)c1c(-c2cc(OC)c(OC)c(OC)c2)c2ccnc(OCCc3ccccn3)c2c(=O)n1Cc1ccnc(C)c1.Cl | 22
13 | > 100000 | 1400 | 94 |  |  |  | COC(=O)c1c(-c2cc(OC)c(OC)c(OC)c2)c2ccnc(N3CCN(C)CC3)c2c(=O)n1Cc1ccnc(C)c1 | 
14 | 22000 | 7.7 | 0.29 |  |  |  | COC(=O)c1c(-c2cc(OC)c(OC)c(OC)c2)c2ccc(OCc3cnccn3)nc2c(=O)n1Cc1ccnc(C)c1.Cl | 
15 | 19000 | 280 | 2.6 | 78000 | 450 | 5300 | COC(=O)c1c(-c2cc(OC)c(OC)c(OC)c2)c2ccnc(NCCO)c2c(=O)n1Cc1ccnc(C)c1.Cl | 14
16 | 12000 | 38 | 2.3 |  |  |  | COC(=O)c1c(-c2cc(OC)c(OC)c(OC)c2)c2ccc(OCc3ccccn3)nc2c(=O)n1Cc1cccnc1.Cl | 
